Jurkat NFkB inh: lowers PMA/ionomycin-induced NF-kB signal in Jurkat cells. PMA/ionomycin-induced NF-kB luciferase reporter, luminescence. inhibition, % at 4 µM. hit rate 0.53% among 330,000. AID 435003; in the data active means inhibition above about 50%
CHOP inhibitor: blocks CHOP induction under ER stress | inhibition, % at 10 µM | hit rate 3.8% among 220,000 | AID 2732 | CHO-K1 CHOP-promoter luciferase, tunicamycin-induced, 15-18 h;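 active means compounds that reduced the stress-induced luciferase reporter signal by more than about 70% of percent inhibition, limit read from the data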;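 further: 0% = tunicamycin plus vehicle and 100% = wells without tunicamycin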
697 NFkB inh: lowers PMA/ionomycin-induced NF-kB signal in 697 B cells. 697 B-cell NF-kB luciferase reporter, 16 h. inhibition, % at 4 µM. hit rate 0.33% among 330,000. AID 435022; in the data active means inhibition above about 35%
CHOP UPR activ: activators of apoptotic arm of unfolded protein response (CHOP); hit rate 0.34% among 330,000; AID 449763; activation, % at 10 µM; CHO-CHOP luciferase reporter, UPR activation, luminescence; percent of tunicamycin response over DMSO baseline;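 active means at 10 µM dose, activation of 40% or more, normalized to positive control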;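 further: 100% = tunicamycin at 10 µg/mL and 0% = DMSO alone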
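System: CHO CHOP reporter cells. Amount: 500 cells per well. Buffer or medium: F12 medium, 10% FBS. Compound dosing: one dose, 10 µM in 0.5% DMSO. Incubation: 6 h compound exposure at 37 °C after overnight seeding. Technique: Steady-Glo luciferase luminescence. Benchmarks: tunicamycin and DMSO controls.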
UPR XBP1 act: activators of adaptive arm of unfolded protein response (XBP1); CHO-XBP1 luciferase reporter, IRE1-XBP1 UPR activation, luminescence; percent of tunicamycin response, DMSO as zero; AID 463104; activation, % at 20 µM; hit rate 0.33% among 330,000;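 active means versus positive control, 20 µM dose yields 30% or more activation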;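 further: 100% = tunicamycin at 10 µg/mL and 0% = DMSO only wells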
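Material: CHO-XBP1 cells stably carrying IRE1-XBP1-driven luciferase reporter | Medium: F12 with 10% serum | Compound dosing: 20 µM single concentration, DMSO 1% | Incubation: Overnight seeding at 37 °C, 6 h compound treatment at 37 °C | Detection: Steady-Glo luminescence read | Read-out basis: % activation of reporter signal versus tunicamycin and DMSO controls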
Jurkat NFkB conf: inhibitors of the PMA/ionomycin-induced NF-kB reporter in Jurkat cells, retest | shares compounds with Jurkat NFkB inh | Jurkat NF-kB luciferase, 16 h | inhibition, % at 4 µM | hit rate 27% among 2,700;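 active means inhibition reaching about 45% at 4 µM in either replicate, limit read from the data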;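 further: plate controls were PMA/ionomycin stimulated DMSO wells for no effect and unstimulated DMSO wells for full effect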
The depositor's hits bear a star; x = no result shown. The full list was thinned out, with hits kept by preference.

SMILES | Jurkat NFkB inh | CHOP inhibitor | 697 NFkB inh | CHOP UPR activ | UPR XBP1 act | Jurkat NFkB conf
N/C(=N\OC(=O)c1ccccc1Cl)c1cccc([N+](=O)[O-])c1 | -172 | x | -235 | 4 | -5 | -101
CCCc1cc(=O)oc2cc(OCC(=O)NCCCN3CCCC3=O)ccc12 | -8 | x | -4 | 0 | -3 | x
Cc1cccc(N2CCN(C(=O)c3ccc4[nH]c(C)c(C)c4c3)CC2)c1C | 56* | x | -37 | 0 | -1 | 52*
COc1ccc(C(=O)N2CCNC(=O)C2)cc1S(=O)(=O)Nc1ccc(Br)cc1 | -5 | x | 12 | -1 | 0 | x
Cc1ccc(Cl)c(NC(=O)COC(=O)c2nn(C)c(=O)c3ccccc23)c1Cl | 0 | x | 25 | -1 | -2 | x
O=C(Nc1ccc2c(c1)CCC2)Nc1ccc(F)cc1F | -178 | x | -160 | 4 | 4 | -67
Cc1nc2ccc(S(=O)(=O)c3ccc4nc(C)[nH]c4c3)cc2[nH]1 | 2 | 4 | -12 | 0 | -5 | x
COc1ccc(C(=O)N2CCN(c3ccc([N+](=O)[O-])c(NCCc4ccc(OC)c(OC)c4)c3)CC2)cc1 | 73* | 81* | 15 | 5 | 2 | 75*
COc1ccc2[nH]c3c(N4CCC(O)(c5cccc(C(F)(F)F)c5)CC4)ncnc3c2c1 | 51* | 36 | 0 | 6 | 9 | 23
Nc1c(C(=O)Nc2ccccc2)nnn1-c1ccc2c(c1)OCCO2 | -157 | x | -234 | 0 | -8 | -100
CN(C)c1ccc(C(=O)OCC(=O)c2cccs2)cc1 | -151 | -17 | -80 | 5 | -5 | -87
Cc1nn(C)c(C)c1CN(Cc1nc(CCC(C)C)no1)C(C)C | 53* | 68 | 9 | 1 | 0 | 51*
O=c1cc(-c2ccccc2)[nH]c2ccccc12 | 55* | x | -14 | 2 | 10 | 40
O=C1NC(=Nc2ccc(F)cc2)SC1Cc1ccc(F)cc1 (configuration not stated) | 14 | 14 | 23 | 1 | 0 | x
c1ccc(-c2nnc(CN3CCC4(CC3)OCCO4)o2)cc1 | -7 | 6 | -15 | 3 | 0 | x
CNC(=S)Nc1cc(C(F)(F)F)ccc1Cl | -18 | -5 | -16 | -2 | -2 | x
N/C(=N\OC(=O)c1ccc(Br)cc1)c1ccccc1 | -163 | -20 | -178 | -1 | -3 | -103
Cc1cccc(NC(=S)c2nc3ccccc3s2)c1 | -173 | 32 | -235 | 2 | 0 | -103
COc1ccc(S(=O)(=O)N2CCOCC2)cc1NC(=O)CCNC(=O)c1ccc([N+](=O)[O-])cc1 | 4 | x | 28 | 0 | 0 | x
Cc1ccc2nc(NC(=O)c3ccc(Cl)s3)sc2c1 | -162 | -14 | -215 | 2 | 27 | -140
Cc1ccc(/C=N/NC(=O)c2c(C)nc3ccc(Br)cn23)cc1 | 50* | x | 10 | 0 | 17 | 53*
C#CC[N+](C)(C)CCCCCCCCCCCC | 71* | -5 | 30 | -1 | 0 | 52*
CCc1ccccc1Nc1ncnc2ccccc12 | 5 | x | 3 | 1 | -1 | x
Cn1nnc(-c2ccc(OCc3ccccc3F)cc2)n1 | -169 | -6 | -174 | 1 | 3 | -88
Cc1ccc(S(=O)(=O)CCC(=O)NCc2ccco2)cc1 | 0 | 24 | 14 | 0 | 0 | x
SMILES | Jurkat NFkB inh | CHOP inhibitor | 697 NFkB inh | CHOP UPR activ | UPR XBP1 act | Jurkat NFkB conf
Cc1ccc(C(=O)Nc2ccc3c(c2)nc2n3CCSC2)cc1 | -171 | 32 | -111 | 0 | -1 | -71
Cc1ccccc1C(=O)NNC(=O)C1CC(=O)N(Cc2ccccc2)C1 (configuration not stated) | -4 | x | 21 | 0 | -1 | x
CCOc1ccc(-c2[nH]ncc2-c2ccccc2)c(O)c1 | -10 | x | -18 | 0 | 0 | x
O=C(CN(C(=O)c1csnn1)c1ccc(Br)cc1)NC1CCCCC1 | -15 | x | 9 | 2 | 2 | x
CC(=O)O[C@H]1C(=O)[C@@]2(C)[C@H]([C@H](OC(=O)c3ccccc3)[C@]3(O)C[C@H](OC(=O)[C@H](O)[C@@H](NC(=O)c4ccccc4)c4ccccc4)C(C)=C1C3(C)C)[C@]1(OC(C)=O)CO[C@@H]1C[C@@H]2O | 70* | x | -2 | 0 | -3 | 68*
COc1ccccc1NC(=O)c1cnc(Nc2ccccc2OC)c2ccccc12 | 59* | 8 | -56 | -2 | 4 | 41
CCOC(=O)c1ccccc1NC(=O)CSc1nc(N)cc(N)n1 | 11 | 16 | 8 | -3 | 0 | x
CCC(C)Nc1nc(-c2cccc(OC)c2O)nc2ccccc12 (configuration not stated) | -14 | 69 | 18 | 1 | 3 | x
Clc1cccc(Cl)c1/C=C/c1nc2ccccc2[nH]1 | -159 | 42 | -111 | 3 | 4 | -103
CCS(=O)(=O)c1ccc(OC)c(N=Nc2ccc(O)c3ncccc23)c1 | 6 | 13 | -20 | -1 | 0 | x
COc1ccc(OC)c(CN2CCN(C(=O)[C@@H](NC(=O)c3cccc(C)c3)C(C)C)CC2)c1 | 8 | x | 18 | -2 | -2 | x
COc1cccc(Cn2c(-c3nonc3N)nc3ccccc32)c1 | 51* | x | -19 | 4 | 2 | 34
COc1ccc([C@@H]2C[C@H]3CN(c4ccccc4)C(=O)[C@]34CCCN24)c(OC)c1OC | 7 | 19 | 30 | 0 | -3 | x
O=C(CCCc1nc2ccccc2s1)NNC(=O)CCN1CCN(Cc2ccccc2)CC1 | -4 | 24 | 6 | 0 | -1 | x
O=C(Nc1ccc(Cl)c(Cl)c1)Nc1ccon1 | 53* | x | -18 | 1 | -4 | 32
Cc1ccc(N2C(=O)c3cccc4c(N)ccc(c34)C2=O)c2cccnc12 | 75* | -39 | -213 | 1 | 6 | 43
O=C(OCc1nnc(-c2ccccc2)o1)C1CCN(C(=O)c2ccc(Cl)cc2)CC1 | 5 | x | 10 | 0 | -1 | x
NS(=O)(=O)c1ccc(Sc2nc3ccccc3s2)c([N+](=O)[O-])c1 | 98* | 66 | -30 | -1 | -5 | 89*
CC(Oc1ccc(Br)cc1Cl)C(=O)Nc1ccncc1 (configuration not stated) | 53* | x | 9 | -1 | -5 | 37
CC(C)Oc1ccc(C(=O)NC2(C(F)(F)F)NC(=O)N(CCCc3ccccc3)C2=O)cc1 (configuration not stated) | 25 | 67 | -47 | 2 | 2 | x
O=C(N/N=C/c1ccc([N+](=O)[O-])cc1)c1ccc(COc2ccccc2-c2ccccc2)cc1 | -14 | 5 | -26 | -1 | -2 | x
CCOc1ccc(C(=O)COC(=O)Cc2n[nH]c(=O)c3ccccc23)cc1 | 55* | x | -7 | -1 | -1 | 8
